In ChEMBL document CHEMBL3272140, “Structure and antitumor activity relationship of 2-arylidene-4-cyclopentene-1, 3-diones and 2-arylideneindan-1, 3-diones” (J Med Chem, 1976):

test system: Mus musculus; experiment: Toxicity in mouse ascites sarcoma 180 cells allografted ddN mouse at 3 mg/kg/day for 5 days administered 24 hrs after tumor inoculation measured 7th day after tumor inoculation; type: organism-based; conditions: in vivo

Structure (SMILES) | Activity
O=C1C=CC(=O)C1 | Toxic

test system: Sarcoma-180; experiment: Antitumor activity against mouse ascites Sarcoma 180 cells allografted in ddN mouse assessed as percentage of total packed cell volume ratio at 10 mg/kg/day for 5 days administered 24 hrs after tumor inoculation measured 7th day after tumor inoculation; type: functional; conditions: not given
Method in brief: (§1)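 Compound given by injection once daily for 5 days, beginning 24 h after S-180 tumor inoculation. Antitumor activity was scored from the total packed cell volume ratio (TPCV %) on day 7 after inoculation.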

Structure (SMILES) | Activity
COc1ccc(C=C2C(=O)C=CC2=O)cc1 | 0%
COc1ccc(C=C2C(=O)C=CC2=O)cc1OC | 0%
COc1cc(C=C2C(=O)C=CC2=O)cc(OC)c1OCc1ccccc1 | 11%
O=C1C=CC(=O)C1=Cc1ccc(O)cc1 | 0%
COc1cc(C=C2C(=O)C=CC2=O)cc(OC)c1O | 0%
COc1cc(C=C2C(=O)C=CC2=O)ccc1OCc1ccccc1 | 11%
COc1cc(C=C2C(=O)C=CC2=O)cc(OC)c1OC | 0%
COc1ccc(C=C2C(=O)C=CC2=O)cc1O | 0%
O=C1C=CC(=O)C1=C/C=C/c1ccccc1 | 0%

test system: Sarcoma-180; experiment: Antitumor activity against mouse ascites Sarcoma 180 cells allografted in ddN mouse assessed as percentage of total packed cell volume ratio at 3 mg/kg/day for 5 days administered 24 hrs after tumor inoculation measured 7th day after tumor inoculation; type: functional; conditions: not given; method in brief: as §1

Structure (SMILES) | Activity
COc1cc(C=C2C(=O)C=CC2=O)ccc1O | 0%

test system: Sarcoma-180; experiment: Antitumor activity against mouse ascites Sarcoma 180 cells allografted in ddN mouse assessed as percentage of total packed cell volume ratio at 100 mg/kg/day for 5 days administered 24 hrs after tumor inoculation measured 7th day after tumor inoculation; type: functional; conditions: not given; method in brief: as §1

Structure (SMILES) | Activity
O=C1CC(=O)c2ccccc21 | 11%
O=C1C(=C/C=C/c2ccccc2)C(=O)c2ccccc21 | 66%
COc1cc(C=C2C(=O)c3ccccc3C2=O)cc(OC)c1OC | 41%
COc1cc(/C=C2\CC(C)C/C(=C\c3ccc(O)c(OC)c3)C2=O)ccc1O (stereo not given) | 66%
COc1cc(C=C2C(=O)c3ccccc3C2=O)cc(OC)c1O | 11%
COc1cc(/C=C2\CC(C)C/C(=C\c3ccc(OCc4ccccc4)c(OC)c3)C2=O)ccc1OCc1ccccc1 (stereo not given) | 66%
COc1cc(/C=C2\CC/C(=C\c3ccc(OCc4ccccc4)c(OC)c3)C2=O)ccc1OCc1ccccc1 | 66%
COc1cc(/C=C2\CCC(C)/C(=C\c3cc(OC)c(OC)c(OC)c3)C2=O)cc(OC)c1OC (stereo not given) | 66%
COc1cc(/C=C2\CC/C(=C\c3cc(OC)c(OCc4ccccc4)c(OC)c3)C2=O)cc(OC)c1OCc1ccccc1 | 66%
COc1cc(/C=C2\CCC(C)/C(=C\c3cc(OC)c(OCc4ccccc4)c(OC)c3)C2=O)cc(OC)c1OCc1ccccc1 (stereo not given) | 66%
COc1cc(/C=C2\CCC/C(=C\c3ccc(O)c(OC)c3)C2=O)ccc1O [CYCLOVALONE] | 66%
O=C1C(=Cc2ccc(O)cc2)C(=O)c2ccccc21 | 66%
COc1cc(C=C2C(=O)c3ccccc3C2=O)cc(OC)c1OCc1ccccc1 | 66%
COc1cc(/C=C2\CC(C)C/C(=C\c3cc(OC)c(OCc4ccccc4)c(OC)c3)C2=O)cc(OC)c1OCc1ccccc1 (stereo not given) | 66%
COc1cc(/C=C2\CCC/C(=C\c3ccc(OCc4ccccc4)c(OC)c3)C2=O)ccc1OCc1ccccc1 | 66%
COc1cc(/C=C2\CC(C)C/C(=C\c3cc(OC)c(O)c(OC)c3)C2=O)cc(OC)c1O (stereo not given) | 66%
COc1ccc(C=C2C(=O)c3ccccc3C2=O)cc1 | 66%
COc1cc(C=C2C(=O)c3ccccc3C2=O)ccc1O | 0%
COc1cc(C=C2C(=O)c3ccccc3C2=O)ccc1OCc1ccccc1 | 66%
COc1cc(/C=C2\CCC/C(=C\c3cc(OC)c(O)c(OC)c3)C2=O)cc(OC)c1O | 66%
COc1cc(/C=C2\CC/C(=C\c3cc(OC)c(O)c(OC)c3)C2=O)cc(OC)c1O | 66%
COc1ccc(C=C2C(=O)c3ccccc3C2=O)cc1O | 41%
COc1cc(/C=C/C=C2C(=O)c3ccccc3C2=O)ccc1O | 66%
COc1ccc(C=C2C(=O)c3ccccc3C2=O)cc1OC | 41%
COc1cc(/C=C2\CCC(C)/C(=C\c3cc(OC)c(O)c(OC)c3)C2=O)cc(OC)c1O (stereo not given) | 66%
COc1cc(/C=C2\CC/C(=C\c3ccc(O)c(OC)c3)C2=O)ccc1O | 66%
COc1cc(/C=C2\CCC(C)/C(=C\c3ccc(O)c(OC)c3)C2=O)ccc1O (stereo not given) | 66%
COc1cc(/C=C2\CCC(C)/C(=C\c3ccc(OCc4ccccc4)c(OC)c3)C2=O)ccc1OCc1ccccc1 (stereo not given) | 66%
COc1cc(/C=C2\CCC/C(=C\c3cc(OC)c(OCc4ccccc4)c(OC)c3)C2=O)cc(OC)c1OCc1ccccc1 | 66%
